Bioassay records as filed in PubChem.
A selection: hits, their analogues and other compounds. The true share with any hit is near 3.2%.
MEKK3 PB1 HTS: modulators (inhibitors or enhancers) of MEK5 binding to human MEKK3 PB1 domain; 290,000 compounds, 1.4% hits; bead-based flow cytometry, Alexa488-MEK5 binding to MEKK3; actives lie on both sides; 0 = blocked by unlabeled MEK5, 100 = vehicle; binding response (% of control), % at 10 µM;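 active = binding response more than 3 SD above or below the average of its plate-row segment, actives on both sides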;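 note: Alexa488 bead fluorescence after subtracting the streptavidin-only scavenger bead signal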
MEKK2mut PB1 HTS: signal of MEK5 binding to mutant human MEKK2 PB1 domain; AID 1530; percent response, % at 10 µM; 290,000 compounds, 0.35% hits; bead flow cytometry, Alexa488-MEK5 binding to MEKK2 mutant; in the data active = percent response above about 24%, passing the limit was not always enough
UBC13 inh: human UBC13 polyubiquitination inhibition. UBC13 polyubiquitin chain formation, TR-FRET. inhibition, % at 20 µM. P61088. 330,000 compounds, 0.47% hits; in the data active = inhibition above about 45%, passing the limit was not always enough
Target sequence (P61088 whole entry, looked up): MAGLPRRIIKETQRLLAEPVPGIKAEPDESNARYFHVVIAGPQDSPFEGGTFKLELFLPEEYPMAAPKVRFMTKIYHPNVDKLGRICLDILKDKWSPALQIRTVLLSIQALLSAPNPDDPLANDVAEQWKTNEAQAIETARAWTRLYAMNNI
MEKK2wt PB1 HTS: raises or lowers MEK5 binding to wildtype human MEKK2 PB1 domain. 290,000 compounds, 1.1% hits. Q9Y2U5. binding response (% of control), % at 10 µM. bead flow cytometry, Alexa488-MEK5 binding to MEKK2 WT; actives lie on both sides; in the data active = binding response below about 67% or above about 130%
Pemphigus Ab inh: blocks pemphigus antibody binding to human desmoglein-3 | P32926 | binding (percent of control), % at 10 µM | AID 588358 | 310,000 compounds, 0.48% hits | DSG3-coupled beads, scFv-anti-DSG3-GFP binding, flow cytometry; active compounds read low;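 active = binding more than 3 SD below its plate's average and above zero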;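 note: hits lower antibody fragment binding to DSG3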
Apaf-1 inh: human Apaf-1 inhibition; reconstituted apoptosome caspase-3 activity, DEVD-Rh110 fluorescence; inhibition, % at 20 µM; 330,000 compounds, 0.71% hits; AID 489030; active = inhibition of at least 40% at 20 µM
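System: reconstituted apoptosome with Apaf-1, cytochrome c, caspase-9, procaspase-3, dATP; Signal: Rh110 fluorescence intensity; Schedule: 30 min compound preincubation, 50 min activation, room temperature; Reagent: cytochrome c trigger plus (Z-DEVD)2-Rh110 caspase-3 substrate.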
Numbers stand for hits; - = inactive; ? = inconclusive; . = no result shown; ! = not active in a repeat.

SMILES	MEKK3 PB1 HTS	MEKK2mut PB1 HTS	UBC13 inh	MEKK2wt PB1 HTS	Pemphigus Ab inh	Apaf-1 inh
CCc1nc2nc(C)c(NS(=O)(=O)c3ccc(Cl)s3)c(=O)n2[nH]1	-	-	-	-	-	-
C#CCn1c2ccccc2c2nc3ccccc3nc21	-	-	-	-	82	-
CC(C)CNC(=S)Nc1ccccc1F	-	-	-	-	-	-
Cc1nn(C)c(C(=O)Nc2ccc(S(=O)(=O)NC34CC5CC(CC(C5)C3)C4)cc2)c1Br	-	-	-	-	17	-
CC(=O)NC(CCS(C)(=O)=O)C(=O)Nc1nc(C)cs1 (stereo not drawn)	-	-	-	-	81	-
Cc1ccc(N2CC(C(=O)Nc3nnc(SCCN4CCOCC4)s3)CC2=O)cc1 (stereo not drawn)	-	-	-	-	-	-
COc1ccc2cc3c(N)nn(C(=O)c4cccc(F)c4)c3nc2c1	-	-	-	-	-	-
CC(=O)N1c2ccc(S(=O)(=O)N3CCCC(C(=O)N4CCC(C)CC4)C3)cc2CC1C (stereo not drawn)	-	-	-	-	-9.0	-
CN(C)S(=O)(=O)c1ccc(Cl)c(C(=O)NNC(=O)c2ccc3c(c2)OCO3)c1	.	.	-	.	-	-
Cn1cnc(C(=O)NCc2ccccc2)c1C(=O)NCc1ccccc1	.	.	-	.	70	-
CCCC(C(=O)NC1CCCC1)N(C(=O)Cn1nnc(-c2ccc(C)o2)n1)C1CCCC1 (stereo not drawn)	-	-	-	-	89.6	-
CC(C)(C)c1ccc(C(CC(=O)O)NC(=O)Cc2ccccc2)cc1 (stereo not drawn)	-	-	-	-	-	-
CC1(C)CC(=O)C(C(O)c2ccccc2)C(C)(C)N1 (stereo not drawn)	-	-	-	-	72	-
COc1ccnc(N2CCN(c3cccc(C(F)(F)F)c3)CC2)c1C#N	-	-	-	-	79.2	-
CCn1c(N2CCN(S(=O)(=O)c3ccccc3)CC2)nc2ccccc21	-	-	-	-	-	-
CCN(CC)c1ccc(-c2sc(Nc3ccccc3)n[n+]2-c2ccc(F)cc2)cc1	-	76	-	33	-	-
COC(=O)N/N=C/c1cn(CCOc2ccc(OC)cc2)c2ccccc12	-	-	-	-	-	-
Cc1ccc(N/N=C(\C#N)C(=N)N2CCOCC2)cc1	-	-	-	-	-	-
Cn1nnnc1SCC(=O)Nc1ccccc1Br	-	-	-	-	-	-
O=C(NCc1ccccc1)c1ccc(C(=O)NCc2ccccc2)cc1	.	.	.	.	79	.
COc1ccc(OCC(O)Cn2c(=N)n(Cc3ccccc3)c3ccccc32)cc1 (stereo not drawn)	-	-	-	-	-	-
CCC(=O)c1ccc(OCC(=O)Nc2ccc3c(c2)OCCO3)cc1	.	.	-	.	-3.4	-
Cc1ccc(-c2cc(C(=O)NCCCN3CCOCC3)c3ccccc3n2)cc1C	-	-	-	-	.	-
C#CCOCCOCCOCCNc1nc(N2CCN(C(=O)CCCCCCCCCCNC(=O)Cn3cc(CCCCCN)nn3)CC2)nc(N2CCN(C(=O)CCCCCCCCCCNC(=O)[C@H](CO)n3cc(CCCCCN)nn3)CC2)n1	.	.	116.9	.	-	62.9
Clc1nc2ccccc2cc1/C=N/Nc1nc2ccccc2[nH]1	156	-	-	-	-	-
SMILES	MEKK3 PB1 HTS	MEKK2mut PB1 HTS	UBC13 inh	MEKK2wt PB1 HTS	Pemphigus Ab inh	Apaf-1 inh
COc1ccc(N2CCN(C(=O)c3sc4nc(-c5ccc(F)cc5)cn4c3C)CC2)cc1	-	-	-	-	27	-
COc1cccc(/C=N/N(C)C2=NS(=O)(=O)c3ccccc32)c1O	-	-	-	-	79.8	-
O=[N+]([O-])c1c(NCCCO)cc(Sc2nc3ccccc3s2)c2nonc12	.	.	-	.	-	98
CCN1CCN(Cc2ccc(C(=O)Nc3ccc(C)c(NCc4cnc(NC(=O)OC)cn4)c3)cc2C(F)(F)F)CC1	-	-	-	-	-	-
COc1ccc(CCNC(=S)NC(=O)c2cccc([N+](=O)[O-])c2)cc1OC	-	-	-	-	-	-
O=C(Nc1ccc(NC(=O)c2cccs2)cc1)c1cccs1	-	-	-	-	22	-
COc1cccc(OCc2cc(C(=O)N3CCNC(=O)C3Cc3ccccc3)no2)c1 (stereo not drawn)	-	-	-	-	-	-
O=S(=O)(c1cc(-c2nnc(-c3ccc(Br)cc3)o2)ccc1Br)N1CCCCCC1	-	-	-	-	74	-
CC1CCCC(C)N1C(=O)COC(=O)CNC(=O)c1ccccc1 (stereo not drawn)	.	.	-	.	?	-
C#CCOCCOCCOCCNc1nc(N2CCN(C(=O)CCCCCCCCCCNC(=O)Cn3cc(C[C@@H](C)O)nn3)CC2)nc(N2CCN(C(=O)CCCCCCCCCCNC(=O)[C@H](CCCCN)n3cc(C[C@@H](C)CC)nn3)CC2)n1	.	.	122.3	.	-	70.5
Cc1cccc(NC(=O)c2ccc(OCC3CCCO3)cc2)c1C (stereo not drawn)	-	-	-	-	-	-
Cc1ccc2c(c1)c1c3n2CCN=C3CCC1	-	-	-	-	-	-
CN1C(=O)/C(=C\c2ccccc2F)Sc2ccc(C(=O)NC3CCN(Cc4ccccc4)CC3)cc21	-	-	-	168	-	-
c1nc(SSc2ncnc3nc[nH]c23)c2[nH]cnc2n1	.	.	.	.	66	.
CCN1C(=O)C(=O)N(CC(=O)NC(C)CCc2ccccc2)C1=O (stereo not drawn)	.	.	-	.	-	-
CCC1CCC(C(=O)NC(C(=O)NCCN2CCOCC2)C(C)C)CC1 (stereo not drawn)	-	-	-	-	.	-
COc1ccc(CNC(=O)CCCN2C(=O)c3ccccc3C2=O)cc1	-	-	-	-	-	-
O=C1CCC(C(=O)N2CCN(c3ccccc3)CC2)CN1Cc1ccc(Cl)cc1 (stereo not drawn)	.	.	.	.	-	.
CCCCOc1ccc(C(C)NC(=O)CCS(=O)(=O)Cc2ccccc2Cl)cc1 (stereo not drawn)	-	-	-	-	12.6	-
CCCS(=O)(=O)N1CCCC(C(=O)N2CCCCC2)C1 (stereo not drawn)	-	-	-	-	-	-
O=C(Nc1ccccc1Br)C1CC(=O)N(c2ccc3c4c(cccc24)CC3)C1 (stereo not drawn)	-	-	-	-	-	-
CCO[C@@H]1OC(C(=O)N2CCN(Cc3ccc4c(c3)OCO4)CC2)=C[C@H](c2ccc(Br)cc2)[C@H]1CCCO	-	-	-	-	-	-
CNC[C@H](CC1CCCCC1)NC[C@H](CO)NCC1(c2ccccc2)CC1	-	-	-	-	-	-
